Data published in ChEMBL document CHEMBL1145129, “Design, synthesis, and anticancer properties of 4,4'-dihydroxybenzophenone-2,4-dinitrophenylhydrazone and analogues” (J Med Chem, 2003).
Values after ≈ are worked out from the molar mass of the structure shown.

What was measured:
Homo sapiens [1] = organism: Homo sapiens; assay: In vitro cytotoxicity in Human ovary tumor cells; type: functional; settings: Female gonad
Outline: (§1)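 Fresh surgical human tumor specimens minced to ≤0.1 mm fragments in RPMI-1640 with 10% FBS, streptomycin and penicillin (10⁶–10⁸ cells/mL), explanted into slide flasks. Exposed 24 h at 37 °C, 5% CO₂, to test agent 0.1–20 μg/mL (≥5 doses over 3 logs), in duplicate. Washed, recultured 7–14 days, fixed, HPF cell counts vs control; IC50 (SD) from percent growth.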

Homo sapiens [2] = organism: Homo sapiens; assay: In vitro cytotoxicity against Human lung tumor cells.; type: functional; outline: as §1
Melanoma tumor cell line [3] = assay: In vitro cytotoxicity against Human melanoma tumor cells.; type: functional, cell-based; outline: as §1
[4] = tested on: breast cancer cells (Homo sapiens); assay: In vitro cytotoxicity in Human breast tumor cells
[5] = In vitro cytotoxicity in Human breast tumor cells; type: functional, cell-based; outline: as §1
Colon carcinoma cell = assay: In vitro cytotoxicity was tested in human colon tumor cells; type: functional, cell-based; outline: as §1
Homo sapiens [6] = organism: Homo sapiens; assay: In vitro cytotoxicity against Human lung tumor cells; Not available.; type: functional; outline: as §1
Melanoma tumor cell line [7] = assay: In vitro cytotoxicity against Human melanoma tumor cells; Not available.; type: functional, cell-based; outline: as §1
[8] = In vitro cytotoxicity in K 1735 M2 cell line; type: functional
[9] = In vitro cytotoxicity in KM 12L4 cell line; type: functional, cell-based; settings: Homo sapiens
Outline: (§2)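 Established tumor lines kept in RPMI-1640 with 10% fetal calf serum and penicillin/streptomycin at 36 °C, 10% CO₂. Seeded 2000–3000 cells/well; hydrazone-containing medium added after 18 h, then 36 h further culture. Viable cells read by MTT absorbance at 570 nm; cytostasis (%) = (1 − A_treated/A_control) × 100.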

MDA-MB-435 = assay: In vitro cytotoxicity in MDA-MB-435 cell line; type: functional, cell-based; settings: Homo sapiens; outline: as §2
[10] = In vitro cytotoxicity in SN 12 PM6 cell line; type: functional, cell-based; settings: Homo sapiens; outline: as §2
[11] = In vitro cytotoxicity in FDCP-1 cell line; settings: Mus musculus, FDC-P1
[12] = In vitro cytotoxicity in B 16 F10 cell line; settings: Mus musculus, B16-F10
[13] = In vitro cytotoxicity in KM 12 C cell line; type: functional; settings: Homo sapiens, KM12C; outline: as §2
[14] = In vitro cytotoxicity in KM 12 SM cell line; type: functional; settings: Homo sapiens, KM12
Outline: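 Established lines kept in RPMI-1640 with 10% fetal calf serum and penicillin/streptomycin at 36 °C, 10% CO₂. Cells seeded at 2000–3000 cells/well, hydrazones added at several concentrations after 18 h, and exposed a further 36 h. Viable cells read by MTT absorbance at 570 nm; cytostasis (%) = (1 − A/B)×100 against untreated control.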

[15] = In vitro cytotoxicity in MDA-MB-435/lung met cell line; type: functional; settings: Homo sapiens; outline: as §2

SMILES	IC50 (Homo sapiens [1])	IC50 (Homo sapiens [2])	IC50 (Melanoma tumor cell line [3])	IC50 [5]	IC50 (Colon carcinoma cell)	IC50 (Homo sapiens [6])	IC50 (Melanoma tumor cell line [7])	also measured
O=[N+]([O-])c1ccc(NN=C(c2ccccc2)c2ccccc2)c([N+](=O)[O-])c1	> 10 µg/mL	> 5 µg/mL	> 10 µg/mL	–	–	–	–	IC50 [4]: > 5 µg/mL
CC(=O)Nc1ccc(C(=NNc2ccc([N+](=O)[O-])cc2[N+](=O)[O-])c2ccc(NC(C)=O)cc2)cc1	> 10 µg/mL	–	> 10 µg/mL	> 10 µg/mL	> 10 µg/mL	Not Active	–	–
O=[N+]([O-])c1ccc(N(Cc2ccccc2)N=c2c3ccccc3oc3ccccc23)c([N+](=O)[O-])c1	> 10 µg/mL	–	> 10 µg/mL	> 10 µg/mL	–	Not Active	–	–
CCN(CC)c1ccc(C(=NNc2ccc([N+](=O)[O-])cc2[N+](=O)[O-])c2ccc(N(CC)CC)cc2)cc1	–	–	5 µg/mL (≈ 9.91 µM)	> 7 µg/mL	> 10 µg/mL	Not Active	–	–
O=[N+]([O-])c1ccc(N/N=C(\c2ccccc2)c2ccc(O)cc2)c([N+](=O)[O-])c1	0.3 µg/mL (≈ 0.793 µM)	–	> 10 µg/mL	–	0.5 µg/mL (≈ 1.32 µM)	Not Active	–	IC50 [4]: 5 µg/mL (≈ 13.2 µM)
O=[N+]([O-])c1ccc(N/N=C2\c3ccccc3-c3cccc(O)c32)c([N+](=O)[O-])c1	–	–	–	7.5 µg/mL (≈ 19.9 µM)	> 5 µg/mL	Not Active	Not Active	–
O=[N+]([O-])c1ccc(/N=N/c2c3ccccc3c3c4c(cccc24)NN3)c([N+](=O)[O-])c1	> 5 µg/mL	–	–	> 5 µg/mL	> 5 µg/mL	Not Active	Not Active	–
O=[N+]([O-])c1ccc(NN=C2c3cc(O)ccc3-c3ccc(O)cc32)c([N+](=O)[O-])c1	0.08 µg/mL (≈ 0.204 µM)	> 10 µg/mL	4.1 µg/mL (≈ 10.5 µM)	0.05 µg/mL (≈ 0.127 µM)	0.06 µg/mL (≈ 0.153 µM)	–	–	–
Cc1ccc(NN=C(c2ccc(O)cc2)c2ccc(O)cc2)c(C)c1	–	–	–	–	–	Not Active	Not Active	IC50 [4]: 10 µg/mL (≈ 30.1 µM)
COc1ccc2c(=NNc3ccc([N+](=O)[O-])cc3[N+](=O)[O-])c3ccc(OC)cc3oc2c1	–	–	–	> 5 µg/mL	–	Not Active	Not Active	IC50 [8]: 0.64 µg/mL (≈ 1.47 µM); IC50 [9]: 1.57 µg/mL (≈ 3.6 µM); IC50 (MDA-MB-435): 0.41 µg/mL (≈ 0.94 µM); IC50 [10]: 0.62 µg/mL (≈ 1.42 µM); IC50 [11]: 0.95 µg/mL (≈ 2.18 µM); IC50 [12]: 0.44 µg/mL (≈ 1.01 µM)
Nc1ccc(/C(=N/Nc2ccc([N+](=O)[O-])cc2[N+](=O)[O-])c2ccccc2N)cc1	2 µg/mL (≈ 5.1 µM)	–	6 µg/mL (≈ 15.3 µM)	0.7 µg/mL (≈ 1.78 µM)	8 µg/mL (≈ 20.4 µM)	Not Active	–	–
O=[N+]([O-])c1ccc(/N=N/c2c3ccccc3c(O)c3c(O)c(O)ccc23)c([N+](=O)[O-])c1	> 10 µg/mL	> 10 µg/mL	> 5 µg/mL	0.007 µg/mL (≈ 0.0167 µM)	0.25 µg/mL (≈ 0.595 µM)	–	–	–
O=[N+]([O-])c1ccc(/N=N/c2c3ccccc3c(O)c3c(O)c4ccccc4cc23)c([N+](=O)[O-])c1	–	0.1 µg/mL (≈ 0.22 µM)	–	0.3 µg/mL (≈ 0.66 µM)	–	–	Not Active	–
O=[N+]([O-])c1ccc(N/N=C(\c2ccccc2)c2ccc(O)cc2O)c([N+](=O)[O-])c1	–	–	–	–	–	Not Active	Not Active	IC50 [4]: 0.5 µg/mL (≈ 1.27 µM)
O=[N+]([O-])c1ccc(NN=C(c2ccc(O)cc2O)c2ccc(O)cc2O)c([N+](=O)[O-])c1	0.03 µg/mL (≈ 0.0704 µM)	> 5 µg/mL	–	–	> 5 µg/mL	–	Not Active	IC50 [4]: > 10 µg/mL
COc1ccc(C(=NNc2ccc([N+](=O)[O-])cc2[N+](=O)[O-])c2ccc(OC)cc2O)c(O)c1	> 5 µg/mL	–	–	–	4.5 µg/mL (≈ 9.9 µM)	Not Active	Not Active	IC50 [4]: 1.5 µg/mL (≈ 3.3 µM)
Nc1ccc2c(NNc3ccc([N+](=O)[O-])cc3[N+](=O)[O-])c3cc(N)ccc3c(/N=N/c3ccc([N+](=O)[O-])cc3[N+](=O)[O-])c2c1	> 5 µg/mL	–	–	> 5 µg/mL	> 5 µg/mL	Not Active	Not Active	–
O=[N+]([O-])c1ccc(/N=N/c2c3cc(O)ccc3c(NNc3ccc([N+](=O)[O-])cc3[N+](=O)[O-])c3cc(O)ccc23)c([N+](=O)[O-])c1	–	1 µg/mL (≈ 1.67 µM)	–	2.5 µg/mL (≈ 4.16 µM)	3.9 µg/mL (≈ 6.5 µM)	–	Not Active	–

SMILES	IC50 (Homo sapiens [1])	IC50 (Homo sapiens [2])	IC50 (Melanoma tumor cell line [3])	IC50 [5]	IC50 (Colon carcinoma cell)	IC50 (Homo sapiens [6])	IC50 (Melanoma tumor cell line [7])	also measured
O=[N+]([O-])c1ccc(/N=N/c2c3cccc(O)c3c(O)c3c(O)cccc23)c([N+](=O)[O-])c1	–	0.12 µg/mL (≈ 0.285 µM)	–	0.03 µg/mL (≈ 0.0714 µM)	0.03 µg/mL (≈ 0.0714 µM)	–	Not Active	IC50 [8]: 0.02 µg/mL (≈ 0.0476 µM); IC50 [13]: 0.03 µg/mL (≈ 0.0714 µM); IC50 [14]: 0.05 µg/mL (≈ 0.119 µM); IC50 [9]: 0.02 µg/mL (≈ 0.0476 µM); IC50 (MDA-MB-435): 0.02 µg/mL (≈ 0.0476 µM); IC50 [15]: 0.03 µg/mL (≈ 0.0714 µM); IC50 [10]: 0.03 µg/mL (≈ 0.0714 µM)
O=[N+]([O-])c1ccccc1NN=C(c1ccc(O)cc1)c1ccc(O)cc1	–	–	–	–	4.7 µg/mL (≈ 13.5 µM)	Not Active	Not Active	IC50 [4]: 3.9 µg/mL (≈ 11.2 µM)
C/C(=N\Nc1ccc([N+](=O)[O-])cc1)c1ccc(O)cc1	6 µg/mL (≈ 22.1 µM)	–	–	5 µg/mL (≈ 18.4 µM)	–	Not Active	Not Active	–
CC(=O)Oc1cccc2c(/N=N/c3ccc([N+](=O)[O-])cc3[N+](=O)[O-])c3cccc(OC(C)=O)c3c(O)c12	0.3 µg/mL (≈ 0.595 µM)	0.1 µg/mL (≈ 0.198 µM)	0.07 µg/mL (≈ 0.139 µM)	0.04 µg/mL (≈ 0.0793 µM)	0.16 µg/mL (≈ 0.317 µM)	–	–	IC50 [8]: 0.042 µg/mL (≈ 0.0833 µM); IC50 [9]: 0.07 µg/mL (≈ 0.139 µM); IC50 (MDA-MB-435): 0.041 µg/mL (≈ 0.0813 µM); IC50 [10]: 0.021 µg/mL (≈ 0.0416 µM)
CC(=O)c1ccc2c(c1)/C(=N\Nc1ccc([N+](=O)[O-])cc1[N+](=O)[O-])c1ccc(C(C)=O)cc1-2	0.9 µg/mL (≈ 2.03 µM)	> 5 µg/mL	0.5 µg/mL (≈ 1.13 µM)	> 5 µg/mL	0.7 µg/mL (≈ 1.58 µM)	–	–	–
O=c1c2cccc3c2c(nn1-c1ccccc1[N+](=O)[O-])-c1ccccc1-3	> 5 µg/mL	> 5 µg/mL	0.4 µg/mL (≈ 1.17 µM)	> 5 µg/mL	> 5 µg/mL	–	–	–
O=[N+]([O-])c1ccc(NN=c2c3ccccc3oc3ccccc23)c([N+](=O)[O-])c1	0.05 µg/mL (≈ 0.133 µM)	> 10 µg/mL	> 10 µg/mL	0.04 µg/mL (≈ 0.106 µM)	0.05 µg/mL (≈ 0.133 µM)	–	–	–
O=[N+]([O-])c1ccc(NN=c2c3ccccc3[s+]([O-])c3ccccc23)c([N+](=O)[O-])c1 (stereo unspecified)	> 10 µg/mL	> 10 µg/mL	> 10 µg/mL	> 10 µg/mL	> 10 µg/mL	–	–	–
CC(=O)Oc1ccc(C(=NNc2ccc([N+](=O)[O-])cc2[N+](=O)[O-])c2ccc(OC(C)=O)cc2)cc1	> 10 µg/mL	> 10 µg/mL	> 10 µg/mL	–	> 10 µg/mL	–	–	–
O=[N+]([O-])c1ccc(NN=C(c2ccccc2O)c2ccccc2O)c([N+](=O)[O-])c1	5 µg/mL (≈ 12.7 µM)	6 µg/mL (≈ 15.2 µM)	> 5 µg/mL	–	8 µg/mL (≈ 20.3 µM)	–	–	IC50 [4]: 4.7 µg/mL (≈ 11.9 µM)
Oc1ccc(C(=NNc2ccccc2)c2ccc(O)cc2)cc1	6.2 µg/mL (≈ 20.4 µM)	> 10 µg/mL	7 µg/mL (≈ 23 µM)	–	> 5 µg/mL	–	–	IC50 [4]: > 5 µg/mL
Nc1ccc2c(/N=N/c3ccc([N+](=O)[O-])cc3[N+](=O)[O-])c3ccccc3c(O)c2c1N	6 µg/mL (≈ 14.3 µM)	–	–	5 µg/mL (≈ 12 µM)	5 µg/mL (≈ 12 µM)	Not Active	Not Active	–
CC(=O)Oc1cccc2c(/N=N/c3ccc([N+](=O)[O-])cc3[N+](=O)[O-])c3cccc(O)c3c(O)c12	0.4 µg/mL (≈ 0.865 µM)	–	0.097 µg/mL (≈ 0.21 µM)	0.05 µg/mL (≈ 0.108 µM)	0.03 µg/mL (≈ 0.0649 µM)	Not Active	–	–
CC(=O)Oc1cccc2c1-c1nn(-c3ccccc3)c(=O)c3cccc(c13)C2=O	> 10 µg/mL	–	–	> 5 µg/mL	–	Not Active	Not Active	–
O=[N+]([O-])c1ccc(N/N=C(\c2ccc(O)cc2)c2ccc(Cl)cc2)c([N+](=O)[O-])c1	–	–	–	–	> 10 µg/mL	Not Active	Not Active	IC50 [4]: 8.7 µg/mL (≈ 21.1 µM)
C=CCOc1cccc2c(/N=N/c3ccc([N+](=O)[O-])cc3[N+](=O)[O-])c3cccc(OC(C)=O)c3c(O)c12	–	0.07 µg/mL (≈ 0.139 µM)	–	0.1 µg/mL (≈ 0.199 µM)	0.08 µg/mL (≈ 0.159 µM)	–	Not Active	–
CN(C)c1ccc(C(=NNc2ccc([N+](=O)[O-])cc2[N+](=O)[O-])c2ccc(N(C)C)cc2)cc1	–	–	5 µg/mL (≈ 11.1 µM)	4.2 µg/mL (≈ 9.36 µM)	10 µg/mL (≈ 22.3 µM)	Not Active	–	–
